The values that follow come from ChEMBL document CHEMBL5046236, “Synthesis and structure-activity relationship study of new biaryl amide derivatives and their inhibitory effects against hepatitis C virus” (Eur J Med Chem, 2022).

Broadly, the LD50 is the dose expected to kill half of the subjects tested. As usually defined, the CC50 is the concentration that lowers cell viability or growth by half. Broadly, the pEC50 is the negative decadic logarithm of the EC50, by convention in mol/L. As a reminder, the solubility is the concentration that dissolves in the medium under given conditions. High values mean a readily soluble substance, low ones a poorly soluble substance. The inhibition is the percentage by which the read-out fell short of the control. Low readings indicate little suppression, high ones strong suppression.

pEC50: −log10 of the molar value. Where only a bound is given, the exact number is not on record here.

Data set [1] is described as follows: Acute toxicity in ip dosed Kunming mouse assessed as lethal dose measured after 7 days. It is filed as organism-based. The note with it: in vivo, 168 h, time 7 day. In short, it runs like this: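 Single intraperitoneal dose at 50, 100, 150 or 200 mg/kg, n = 6 per group. Animals watched closely for 7 days. Median lethal dose (LD₅₀) estimated from deaths across the dose groups.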

Data set [2] has as its system Huh-7.5. The experiment in a line: (§1) Cytotoxicity against human Huh7.5 cells assessed as inhibition of cell growth measured after 96 hrs by MTT assay. As to conditions: huh-7.5, 96 h. It is filed as toxicity, cell-based. The essentials:
(§2)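 Huh7.5 cells in DMEM with 10% heat-inactivated FBS, seeded at 3.0 × 10⁴ cells/cm²; after 24 h, fresh medium with compound added (DMSO stocks, eight 1:5 serial dilutions).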

Data set [3] is described as follows: Selectivity index, ratio of CC50 for cytotoxicity against human Huh7.5 cells to EC50 for antiviral activity against Hepatitis C virus infected in human Huh7.5 cells. The data set is classed as toxicity, cell-based. The note with it: read-out: Ratio CC50/EC50.
In data set [4] the test system is Hepatitis C virus. The experiment in a line: Antiviral activity against Hepatitis C virus infected in human Huh7.5 cells assessed as inhibition of viral replication incubated for 72 hrs by qRT-PCR analysis. The note with it: Huh7.5, 72 h. The data set is classed as functional, organism-based, Hepacivirus hominis. For orientation: Quantitative PCR measures a nucleic acid by following its amplification.

The nature of data set [5]: as §1. It is filed as toxicity, cell-based, Huh-7.5. As to conditions: Huh7.5 cells. In short, it runs like this: as §2
A short description of data set [6]: Aqueous Solubility of compound at pH 7 measured after 10 mins by HPLC-UV analysis. The data set is classed as physicochemical. The note with it: buffer.
In data set [7] the target is DNA dC->dU-editing enzyme APOBEC-3G (Homo sapiens) (UniProt Q9HC16). The experiment in a line: Inhibition of Vif-mediated human A3G degradation in HEK-293T cells cotransfected with hA3G and Vif at 20 uM by western blot analysis relative to control. It is filed as cell-based. The essentials:
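293T cells cotransfected with hA3G and Vif expression vectors, then treated with compounds at 20 μM; MG132 proteasome inhibitor as positive control, DMSO-treated cells as comparator for hA3G degradation.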
On the technique in general: In western blotting, separated proteins are transferred to a membrane and probed.

Chain of DNA dC->dU-editing enzyme APOBEC-3G (Homo sapiens) (Q9HC16 whole entry): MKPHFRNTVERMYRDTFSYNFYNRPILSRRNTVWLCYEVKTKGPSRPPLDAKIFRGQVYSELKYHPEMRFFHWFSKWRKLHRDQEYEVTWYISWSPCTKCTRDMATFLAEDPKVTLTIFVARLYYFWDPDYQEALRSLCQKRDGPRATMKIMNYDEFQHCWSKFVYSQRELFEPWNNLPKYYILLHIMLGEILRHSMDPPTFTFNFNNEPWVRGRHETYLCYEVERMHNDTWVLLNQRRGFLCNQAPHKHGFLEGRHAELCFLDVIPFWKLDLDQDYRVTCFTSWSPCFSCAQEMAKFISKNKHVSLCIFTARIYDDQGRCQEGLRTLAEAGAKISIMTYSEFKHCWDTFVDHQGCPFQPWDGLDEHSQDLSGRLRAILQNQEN

Turning to `CN1CCN(Cc2ccc(NC(=O)c3ccc(OCCCCl)c([N+](=O)[O-])c3)cc2C(F)(F)F)CC1`, the median lethal dose (LD50) in data set [1] was less than 100 mg/kg. The CC50 in data set [2] came to 6.8 µM. In addition, the selectivity ratio in data set [3] came to 154. Besides, the pEC50 in data set [4] was 7.36.
In the case of `CN1CCN(Cc2ccc(NC(=O)c3ccc(OCCCCl)c([N+](=O)[O-])c3)cn2)CC1`, the 50% cytotoxic concentration (CC50) at 96 h in data set [5] turned out to be 12.6 µM. In data set [3], the selectivity ratio came out at 151. Also, the pEC50 in data set [4] is 7.08.
`CN(C)C1CN(Cc2ccc(NC(=O)c3ccc(OCCCl)c([N+](=O)[O-])c3)cc2C(F)(F)F)C1.Cl`: the solubility at 10 min in data set [6] came to 7.8 mg/mL.
Take `COc1ccc(NC(=O)c2ccc(OCCCN(C)C)c([N+](=O)[O-])c2)cc1`: the CC50 in data set [2] worked out at 126 µM. Besides, in data set [3], the selectivity ratio turned out to be 14. Besides, the inhibition in data set [7] is less than 25%. The negative logarithm of the EC50 (pEC50) in data set [4] was 5.05.
For `CCC(=O)Nc1cc(C(=O)Nc2ccc(-c3cc4ccccc4[nH]3)cc2)ccc1OC` the same measures were 65.6 µM, 9, greater than 50% and 5.13.
Consider `CCC(=O)Nc1cc(C(=O)Nc2ccc(OC)cc2)ccc1OC(C)C`, for which, in data set [2], the CC50 turned out to be 113 µM. For the same molecule, the selectivity ratio in data set [3] came to 103. In addition, in data set [7], the inhibition is less than 25%. Besides, the negative logarithm of the EC50 (pEC50) in data set [4] was 5.96.
In the case of `CCC(=O)Nc1cc(C(=O)Nc2ccc(OC)cc2)ccc1OC`, the cytotoxic concentration (CC50) in data set [2] turned out to be 109 µM. Besides, the selectivity ratio in data set [3] was 84. Moreover, the inhibition in data set [7] was greater than 50%. Further, the pEC50 in data set [4] was 5.89.
The matching figures for `COc1ccc(NC(=O)c2ccc3c(c2)NC(=O)CO3)cc1`: 77.3 µM, 10, 25% and 5.13.
